Experimental data as given in ChEMBL document CHEMBL2396552, “Novel inhibitors of a Grb2 SH3C domain interaction identified by a virtual screen” (Bioorg Med Chem, 2013).
Calls of active or inactive are those of the source.

Columns and labels:
[1] = molecular target: T1, Growth factor receptor-bound protein 2 (Homo sapiens, UniProt P62993); assay: Binding affinity to GST-tagged Grb2 SH3C domain (unknown origin) using biotinylated Gab2b peptide as substrate at 5 mM by SDS-PAGE analysis
Method in brief: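 Purified GST–Grb2 SH3C (10 µg/sample) was pre-incubated with compound at 5 mM, in duplicate, for 2 h at 4 °C. Streptavidin beads carrying biotinylated Gab2b peptide were then added for 30 min. After PBS-T washes, bound protein was resolved by SDS-PAGE, Coomassie-stained and scored by densitometry relative to the no-inhibitor control (100%).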
Target sequence in this assay (P62993 whole entry, looked up, the tested form may be a part): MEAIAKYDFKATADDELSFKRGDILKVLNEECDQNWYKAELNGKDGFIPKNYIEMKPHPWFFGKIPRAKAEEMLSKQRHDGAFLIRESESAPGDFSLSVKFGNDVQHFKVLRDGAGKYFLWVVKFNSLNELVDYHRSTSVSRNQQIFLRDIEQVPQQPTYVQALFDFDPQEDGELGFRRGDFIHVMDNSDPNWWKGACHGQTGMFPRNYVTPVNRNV

[2] = molecular target: T1, Growth factor receptor-bound protein 2; assay: Binding affinity to wild type human Grb2 SH3C domain at 50 to 100 uM by SPR assay
Method in brief: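 Untagged Grb2 SH3C was amine-coupled to a CM5 chip at about 1500 RU. Compounds at 50 and 100 µM in HBS-N (10 mM Hepes pH 7.4, 150 mM NaCl) with 5% DMSO and 0.01% Tween 20 were injected for 120 s at 40 µL/min and 25 °C. Responses were double-referenced. Binders were defined by a response of at least 5 RU at 100 µM, derived from a KD cutoff of ≤1 mM.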
Target sequence in this assay (P62993 whole entry, looked up, the tested form may be a part): as above

[3] = molecular target: T1, Growth factor receptor-bound protein 2; assay: Binding affinity to wild type human Grb2 SH3C domain at > 200 uM by SPR assay
Target sequence in this assay (P62993 whole entry, looked up, the tested form may be a part): as above

[4] = molecular target: T1, Growth factor receptor-bound protein 2; assay: Binding affinity to Grb2 SH3C domain (unknown origin) at 1 mM by isothermal titration calorimetry
Method in brief: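 ITC at 25 °C used 20 µM purified Grb2 SH3C in the cell, in 50 mM Hepes pH 7.5, 50 mM NaCl, 0.5% DMSO. Compound at 1 mM in the same buffer was titrated in: one 4 µL injection followed by 18 injections of 15 µL.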
Target sequence in this assay (P62993 whole entry, looked up, the tested form may be a part): as above

[5] = molecular target: T1, Growth factor receptor-bound protein 2; assay: Competitive inhibition of GST-tagged Grb2 SH3C domain (unknown origin)-Gab2 interaction incubated 2 hrs prior to biotinylated Gab2b peptide addition measured after 30 mins by SDS-PAGE analysis
Method in brief: (§1)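 Concentration-response format of the bead pull-down. GST–Grb2 SH3C (10 µg) was pre-incubated 2 h at 4 °C with increasing compound concentrations in Tris pH 7.5 buffer containing 5% DMSO. Biotin-Gab2b peptide–streptavidin beads were added for 30 min. Bound protein was measured by SDS-PAGE/Coomassie densitometry, normalized to the no-inhibitor sample, and fitted to a sigmoidal inhibition model by nonlinear regression. Gels represent 4–6 repeats.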
Target sequence in this assay (P62993 whole entry, the tested form may be a part): as the sequence (P62993 whole entry, looked up, the tested form may be a part) above

[6] = molecular target: T1, Growth factor receptor-bound protein 2; assay: Inhibition of GST-tagged Grb2 SH3C domain (unknown origin)-Gab2 interaction up to 20 mM incubated 2 hrs prior to biotinylated Gab2b peptide addition measured after 30 mins by SDS-PAGE analysis; method in brief: as §1
Target sequence in this assay (P62993 whole entry, looked up, the tested form may be a part): as above

NCCN1CCN=C1C1=NCCN1CCN
Activity [1]: inactive

N=C(NC1=NCCN1)C(=N)NC1=NCCN1
Activity [1]: inactive

Nc1n[nH]c2cc(O)[nH]c(=O)c12
Activity [1]: > 20%

C1CN=C(C2=NCCCN2)NC1
Activity [1]: inactive

CN1C[C@@H]2[C@@H](N)N=C(N)N[C@@H]2C1(C)C
Activity [1]: inactive

N=C(NCCN)C(=N)NCCN
Activity [1]: inactive

Cc1ccc(C(/C=C/c2ccccc2)=N/NC(=N)N)cc1
Activity [1]: > 20%
Activity [2]: Active

CC1(C)N=C(N)N=C(N)N1c1cccc(OCCOc2cccc(N)c2)c1
Activity [1]: inactive
Activity [2]: Active

CC1(C)N=C(N)N=C(N)N1c1cccc(OCc2cccc(N)c2)c1
Activity [1]: inactive
Activity [2]: Active

CC1(C)N=C(N)N=C(N)N1c1cccc(CCCCc2cccc(N)c2)c1
Activity [3]: Active
Activity [4]: inactive
Activity [1]: > 20%
Activity [2]: Active
IC50 [5]: 5.7 mM

NC1=NS(=O)(=O)Nc2nn(-c3ccccc3)nc21
Activity [1]: inactive

N=C(NC1CCC(C2CCC(N)CC2)CC1)C(=N)NC1CCC(C2CCC(N)CC2)CC1 (configuration not stated)
Activity [1]: > 20%
Activity [2]: Active

CC(CC(=N)N)NC(=O)C1CCC(N)=N1 (configuration not stated)
Activity [1]: inactive

Cc1ccc(O)c(C2CC(=O)NC(N)=N2)c1 (configuration not stated)
Activity [1]: inactive
Activity [2]: Active

Cn1cnc(N)c2ncnc1-2
Activity [1]: inactive

Cc1cnc2c(c1)CCCC2C(N)=S (configuration not stated)
Activity [1]: > 20%

Nc1nc(N)c2cnnn2n1
Activity [1]: inactive

CC1(C)N=C(N)N=C(N)N1c1cc(C(F)(F)F)cc(C(F)(F)F)c1
Activity [1]: inactive

NC=C1C(=O)NC(=O)NC1=O
Activity [1]: inactive

CC1(C)N=C(N)N=C(N)N1c1cccc(OCC#N)c1
Activity [3]: Active
inhibition [6]: Active
Activity [1]: > 20%
Activity [2]: Active

CC(=O)c1ccc(/N=N/c2c(N)nc(N)nc2N)cc1
Activity [1]: > 20%
Activity [2]: Active

Nc1nc(N)n(Cc2ccc3c(c2)OCO3)n1
Activity [1]: inactive

CC1(C)N=C(N)N=C(N)N1c1cccc(CO)c1
Activity [1]: inactive

CC1(C)N=C(N)N=C(N)N1c1cccc(/C=C/C=C/c2cccc([N+](=O)[O-])c2)c1
Activity [3]: Active
Activity [4]: inactive
Activity [1]: > 20%
Activity [2]: Active
IC50 [5]: 0.32 mM

NC1CCC(NC2CCC(N)CC2)CC1 (configuration not stated)
Activity [1]: > 20%
Activity [2]: Active

Cn1c(N)nc2nc[nH]c2c1=O
Activity [1]: inactive

CN1CC(=O)N=C(N)N=C1N
Activity [1]: inactive

NC[C@@H]1[C@@H](CN)[C@H]2C=C[C@@H]1CC2
Activity [1]: > 20%

Cc1nnc2c3nccnc3c(N)nn12
Activity [1]: inactive

Cn1c(CCNC(=N)CSS(=O)(=O)O)nc2ccccc21
Activity [1]: inactive

Nc1nsc2nc3ccccc3cc12
Activity [1]: inactive

NC(C(=O)O)C(O)c1c[nH]cn1 (configuration not stated)
Activity [1]: inactive

Nc1n[nH]c(=O)n2ncnc12
Activity [1]: inactive

C/C(=N\NC(=N)N)c1cnc(C)nc1C
Activity [1]: inactive
